Experimental data taken from ChEMBL document CHEMBL1177638, “Synthesis of pyrrolo[3,2-h]quinolinones with good photochemotherapeutic activity and no DNA damage” (Bioorg Med Chem, 2010).

Experiments:
Assay type in all cases: functional, cell-based
LoVo [1] = assay: Phototoxicity against human LoVo cells irradiated with 2.5 J/cm'2 after 72 hrs by MTT assay; settings: light or radiation study
Method in brief: (§1)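 Cells were seeded at 8 × 10³ and preincubated 18 h at 37 °C, 5% CO₂. Jurkat and K-562 grew in RPMI-1640, MCF-7 and NCTC-2544 in DMEM, and LoVo in Ham's F12, all with 10% FBS plus penicillin and streptomycin. Compounds in DMSO were diluted in HBSS, pH 7.2 (range 20–0.31; DMSO ≤1%) and applied 30 min at 37 °C. Wells were then UV-A irradiated (365 nm; 2.5 or 3.75 J/cm²), medium was replaced, and MTT was read after 72 h.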

[2] = Phototoxicity against human sNCTC-2544 cells irradiated with 2.5 J/cm'2 after 72 hrs by MTT assay; settings: NCTC-2544, light or radiation study; method in brief: as §1
K562 [3] = assay: Phototoxicity against human K562 cells irradiated with 3.75 J/cm'2 after 72 hrs by MTT assay; settings: K562, light or radiation study; method in brief: as §1
MCF7 [4] = assay: Phototoxicity against human MCF7 cells irradiated with 3.75 J/cm'2 after 72 hrs by MTT assay; settings: MCF7, light or radiation study; method in brief: as §1
MCF7 [5] = assay: Phototoxicity against human MCF7 cells irradiated with 2.5 J/cm'2 after 72 hrs by MTT assay; settings: MCF7, light or radiation study; method in brief: as §1
[6] = Phototoxicity against human sNCTC-2544 cells irradiated with 3.75 J/cm'2 after 72 hrs by MTT assay; settings: NCTC-2544, light or radiation study; method in brief: as §1
Jurkat [7] = assay: Phototoxicity against human Jurkat cells irradiated with 3.75 J/cm'2 after 72 hrs by MTT assay; settings: light or radiation study; method in brief: as §1
LoVo [8] = assay: Phototoxicity against human LoVo cells irradiated with 3.75 J/cm'2 after 72 hrs by MTT assay; settings: light or radiation study; method in brief: as §1
Jurkat [9] = assay: Phototoxicity against human Jurkat cells irradiated with 2.5 J/cm'2 after 72 hrs by MTT assay; settings: light or radiation study; method in brief: as §1
K562 [10] = assay: Phototoxicity against human K562 cells irradiated with 2.5 J/cm'2 after 72 hrs by MTT assay; settings: K562, light or radiation study; method in brief: as §1

**Q.** Which results are given for `O=c1[nH]c2c(cc1S(=O)(=O)c1ccccc1)CCc1cc[nH]c1-2`?
**A.** IC50 (LoVo [1]): > 20 µM; IC50 [2]: > 20 µM; IC50 (K562 [3]): > 20 µM; IC50 (MCF7 [4]): > 20 µM; IC50 (MCF7 [5]): > 20 µM; IC50 [6]: > 20 µM; IC50 (Jurkat [7]): > 20 µM; IC50 (LoVo [8]): > 20 µM; IC50 (Jurkat [9]): > 20 µM; IC50 (K562 [10]): > 20 µM

**Q.** With `N#Cc1cc2c([nH]c1=O)-c1c(ccn1S(=O)(=O)c1ccccc1)CC2` as the molecule, how does the IC50 (LoVo [1]) read?
**A.** > 20 µM

**Q.** And the IC50 [2]?
**A.** > 20 µM

**Q.** And the IC50 (K562 [3])?
**A.** > 20 µM

**Q.** And the IC50 (MCF7 [4])?
**A.** > 20 µM

**Q.** And the IC50 (MCF7 [5])?
**A.** > 20 µM

**Q.** And the IC50 [6]?
**A.** > 20 µM

**Q.** And the IC50 (Jurkat [7])?
**A.** > 20 µM

**Q.** What about the IC50 (LoVo [8]) of the same molecule?
**A.** > 20 µM

**Q.** And the IC50 (Jurkat [9])?
**A.** > 20 µM

**Q.** And the IC50 (K562 [10])?
**A.** > 20 µM

**Q.** Which IC50 (LoVo [1]) does the source give for `CCOC(=O)c1cc2c(n1Cc1ccc(C)cc1)-c1[nH]c(=O)c(S(=O)(=O)c3ccccc3)cc1CC2` here?
**A.** 1.6 µM

**Q.** What about the IC50 [2] of the same molecule?
**A.** 2.7 µM

**Q.** What about the IC50 (K562 [3]) of the same molecule?
**A.** 1 µM

**Q.** What about the IC50 (MCF7 [4]) of the same molecule?
**A.** 1.4 µM

**Q.** What about the IC50 (MCF7 [5]) of the same molecule?
**A.** 1.7 µM

**Q.** What about the IC50 [6] of the same molecule?
**A.** 2.2 µM

**Q.** What about the IC50 (Jurkat [7]) of the same molecule?
**A.** 1.2 µM

**Q.** What about the IC50 (LoVo [8]) of the same molecule?
**A.** 1 µM

**Q.** And the IC50 (Jurkat [9])?
**A.** 1.5 µM

**Q.** What about the IC50 (K562 [10]) of the same molecule?
**A.** 1.3 µM

**Q.** Which results are given for `Cc1ccc(Cn2ccc3c2-c2[nH]c(=O)c(S(=O)(=O)c4ccccc4)cc2CC3)cc1`?
**A.** IC50 (LoVo [1]): 2.7 µM; IC50 [2]: 3.3 µM; IC50 (K562 [3]): 2.4 µM; IC50 (MCF7 [4]): 2.4 µM; IC50 (MCF7 [5]): 3.8 µM; IC50 [6]: 2.6 µM; IC50 (Jurkat [7]): 1.2 µM; IC50 (LoVo [8]): 2.3 µM; IC50 (Jurkat [9]): 1.6 µM; IC50 (K562 [10]): 2.7 µM

**Q.** Which results are given for `O=c1[nH]c2c(cc1S(=O)(=O)c1ccccc1)CCc1ccn(-c3ccccc3)c1-2`?
**A.** IC50 (LoVo [1]): > 20 µM; IC50 [2]: > 20 µM; IC50 (K562 [3]): > 20 µM; IC50 (MCF7 [4]): > 20 µM; IC50 (MCF7 [5]): > 20 µM; IC50 [6]: > 20 µM; IC50 (Jurkat [7]): > 20 µM; IC50 (LoVo [8]): > 20 µM; IC50 (Jurkat [9]): > 20 µM; IC50 (K562 [10]): > 20 µM

**Q.** For `Cn1ccc2c1-c1[nH]c(=O)c(S(=O)(=O)c3ccccc3)cc1CC2`, which IC50 (LoVo [1]) is on record?
**A.** > 20 µM

**Q.** What about the IC50 [2] of the same molecule?
**A.** > 20 µM

**Q.** What about the IC50 (K562 [3]) of the same molecule?
**A.** > 20 µM

**Q.** And the IC50 (MCF7 [4])?
**A.** > 20 µM

**Q.** And the IC50 (MCF7 [5])?
**A.** > 20 µM

**Q.** What about the IC50 [6] of the same molecule?
**A.** > 20 µM

**Q.** And the IC50 (Jurkat [7])?
**A.** > 20 µM

**Q.** And the IC50 (LoVo [8])?
**A.** > 20 µM

**Q.** What about the IC50 (Jurkat [9]) of the same molecule?
**A.** > 20 µM

**Q.** What about the IC50 (K562 [10]) of the same molecule?
**A.** > 20 µM

**Q.** Which results are given for `COc1ccc(Cn2ccc3c2-c2[nH]c(=O)c(S(=O)(=O)c4ccccc4)cc2CC3)cc1`?
**A.** IC50 (LoVo [1]): 2.8 µM; IC50 [2]: 4.3 µM; IC50 (K562 [3]): 2.5 µM; IC50 (MCF7 [4]): 1.8 µM; IC50 (MCF7 [5]): 4.2 µM; IC50 [6]: 2.7 µM; IC50 (Jurkat [7]): 1.2 µM; IC50 (LoVo [8]): 2 µM; IC50 (Jurkat [9]): 1.6 µM; IC50 (K562 [10]): 3.1 µM

**Q.** Which IC50 (LoVo [1]) does the source give for `CCOC(=O)c1cc2c([nH]1)-c1[nH]c(=O)c(S(=O)(=O)c3ccccc3)cc1CC2` here?
**A.** 5.5 µM

**Q.** What about the IC50 [2] of the same molecule?
**A.** 9.3 µM

**Q.** What about the IC50 (K562 [3]) of the same molecule?
**A.** 5.3 µM

**Q.** What about the IC50 (MCF7 [4]) of the same molecule?
**A.** 4.3 µM

**Q.** And the IC50 (MCF7 [5])?
**A.** 6.1 µM

**Q.** And the IC50 [6]?
**A.** 7.2 µM

**Q.** What about the IC50 (Jurkat [7]) of the same molecule?
**A.** 2.5 µM

**Q.** And the IC50 (LoVo [8])?
**A.** 4.6 µM

**Q.** And the IC50 (Jurkat [9])?
**A.** 3.5 µM

**Q.** What about the IC50 (K562 [10]) of the same molecule?
**A.** 6.1 µM

**Q.** Which results are given for `O=c1[nH]c2c(cc1S(=O)(=O)c1ccccc1)CCc1ccn(Cc3ccccc3)c1-2`?
**A.** IC50 (LoVo [1]): 2.6 µM; IC50 [2]: 7.5 µM; IC50 (K562 [3]): 3.3 µM; IC50 (MCF7 [4]): 1.7 µM; IC50 (MCF7 [5]): 4 µM; IC50 [6]: 5.5 µM; IC50 (Jurkat [7]): 1.1 µM; IC50 (LoVo [8]): 2.2 µM; IC50 (Jurkat [9]): 1.3 µM; IC50 (K562 [10]): 4.8 µM

**Q.** With `O=c1[nH]c2c(cc1S(=O)(=O)c1ccccc1)CCc1ccn(S(=O)(=O)c3ccccc3)c1-2` as the molecule, how does the IC50 (LoVo [1]) read?
**A.** > 20 µM

**Q.** And the IC50 [2]?
**A.** > 20 µM

**Q.** What about the IC50 (K562 [3]) of the same molecule?
**A.** > 20 µM

**Q.** What about the IC50 (MCF7 [4]) of the same molecule?
**A.** > 20 µM

**Q.** What about the IC50 (MCF7 [5]) of the same molecule?
**A.** > 20 µM

**Q.** And the IC50 [6]?
**A.** > 20 µM

**Q.** What about the IC50 (Jurkat [7]) of the same molecule?
**A.** > 20 µM

**Q.** And the IC50 (LoVo [8])?
**A.** > 20 µM

**Q.** What about the IC50 (Jurkat [9]) of the same molecule?
**A.** > 20 µM

**Q.** What about the IC50 (K562 [10]) of the same molecule?
**A.** > 20 µM
